Laboratory results taken from ChEMBL document CHEMBL4033799, “Stable and Long-Lasting, Novel Bicyclic Peptide Plasma Kallikrein Inhibitors for the Treatment of Diabetic Macular Edema” (J Med Chem, 2018).
pKi: −log10 of the molar value. *1 amine or outer side, *2 acyl side, *3 side chain or, on linkers, in order; H or OH if unused. Where a SMILES comes first, the peptide text is derived from it. Bridges are numbered along the chain shown (N, C = ends). TBMB = c1c(C[*:1])cc(C[*:3])cc1C[*:2]

Tests used:
[1] = tested on: Rattus norvegicus; experiment: Antiinflammatory activity in Sprague-Dawley rat assessed as inhibition carrageenan-induced paw edema at 30 mg/kg, ip pretreated for 15 mins followed by carrageenan challenge measured at 4 hrs post carrageenan challenge; format: functional
Summary of the method: (§1)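 Male Sprague-Dawley rats received peptide IP (30, 10 or 3 mg/kg), or indomethacin IP at 5 mg/kg, 15 min before subplantar carrageenan. Paw volume was followed over time against a vehicle group.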

[2] = tested on: Rattus norvegicus; experiment: Antiinflammatory activity in Sprague-Dawley rat assessed as inhibition carrageenan-induced paw edema at 30 mg/kg, ip pretreated for 15 mins followed by carrageenan challenge measured at 1 hr post carrageenan challenge; format: functional; summary of the method: as §1
[3] = tested on: Rattus norvegicus; experiment: Antidiabetic activity in STZ-induced diabetic Brown-Norway rat model assessed as reduction in retinal vascular leakage at 100 ug/eye administered via ivt measured at 4 weeks post diabetes onset relative to control; format: functional
Summary of the method: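 Diabetes was induced with STZ in male Brown-Norway rats. Peptide was given intravitreally at 100 μg/eye. Retinal vascular permeability was read as FITC-BSA extravasation 4 weeks after diabetes onset and compared with vehicle-treated diabetic rats. A soluble VEGF-trap served as positive control.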

[4] = tested on: Rattus norvegicus; experiment: Antiinflammatory activity in Sprague-Dawley rat assessed as inhibition carrageenan-induced paw edema at 30 mg/kg, ip pretreated for 15 mins followed by carrageenan challenge measured at 2 hrs post carrageenan challenge; format: functional; summary of the method: as §1
[5] = tested on: Plasma; experiment: Anti-coagulating activity in factor 8-deficient human plasma assessed as increase in coagulation time at 10 uM by aPTT assay; format: functional
Summary of the method: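 Clotting time measured on a coagulation analyzer using actin FS, 0.025 M CaCl2, FVIII-deficient human plasma and Owren's Veronal Buffer pH 7.35, run per the manufacturer's instructions. Peptide tested from zero (vehicle) up to 10 μM. Each point is the mean ± SD of triplicates.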

[6] = biological target: Plasma kallikrein (Homo sapiens, UniProt P03952); experiment: Inhibition of human plasma kallikrein using fluorogenic H-Pro-Phe-Arg-AMC peptide as substrate preincubated for 15 mins followed by substrate addition measured by fluorescence-based assay; details: read-out: Ki(app)
[7] = biological target: Plasma kallikrein (Rattus norvegicus, UniProt P14272); experiment: Inhibition of recombinant Sprague-Dawley rat plasma kallikrein using fluorogenic H-Pro-Phe-Arg-AMC peptide as substrate preincubated for 15 mins followed by substrate addition measured by fluorescence-based assay; details: read-out: Ki(app)
[8] = Aqueous solubility of the compound in buffer; format: physicochemical
[9] = tested on: Plasma; experiment: Stability in rat plasma at 50 uM incubated for 2 days by MALDI-TOF analysis; format: ADME, cell-free; details: 48 h
Summary of the method: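 Qualitative stability test. 1 mM DMSO stock diluted into citrated rat plasma to 50 μM and held at 37 °C for up to 2 days. Aliquots at time points quenched in 1:1 acetonitrile/methanol and centrifuged. Supernatant mixed with 30 mM ammonium bicarbonate. Parent mass and protease metabolites detected by MALDI-TOF.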

Sequence of Plasma kallikrein (Homo sapiens, UniProt P03952) (P03952 20-390 limits assumed): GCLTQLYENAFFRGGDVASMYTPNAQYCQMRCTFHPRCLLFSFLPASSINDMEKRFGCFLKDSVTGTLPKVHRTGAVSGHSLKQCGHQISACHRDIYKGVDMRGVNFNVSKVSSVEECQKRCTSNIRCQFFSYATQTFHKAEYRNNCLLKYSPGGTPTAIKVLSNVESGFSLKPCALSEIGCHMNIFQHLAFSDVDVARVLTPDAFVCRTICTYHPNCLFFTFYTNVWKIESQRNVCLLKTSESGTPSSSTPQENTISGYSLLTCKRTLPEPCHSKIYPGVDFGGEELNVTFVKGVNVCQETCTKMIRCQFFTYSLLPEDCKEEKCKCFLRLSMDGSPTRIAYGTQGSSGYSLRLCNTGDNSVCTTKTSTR
Sequence of Plasma kallikrein (Homo sapiens, UniProt P03952) (P03952 391-638 limits assumed): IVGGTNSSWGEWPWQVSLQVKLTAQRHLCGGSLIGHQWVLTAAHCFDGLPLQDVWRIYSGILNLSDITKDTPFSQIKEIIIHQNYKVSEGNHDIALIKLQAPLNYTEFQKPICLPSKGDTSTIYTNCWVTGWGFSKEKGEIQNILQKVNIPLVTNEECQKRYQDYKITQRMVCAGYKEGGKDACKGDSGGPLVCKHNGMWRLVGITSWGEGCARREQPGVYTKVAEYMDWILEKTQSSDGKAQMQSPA
Sequence of Plasma kallikrein (Rattus norvegicus, UniProt P14272) (P14272 20-390 limits assumed): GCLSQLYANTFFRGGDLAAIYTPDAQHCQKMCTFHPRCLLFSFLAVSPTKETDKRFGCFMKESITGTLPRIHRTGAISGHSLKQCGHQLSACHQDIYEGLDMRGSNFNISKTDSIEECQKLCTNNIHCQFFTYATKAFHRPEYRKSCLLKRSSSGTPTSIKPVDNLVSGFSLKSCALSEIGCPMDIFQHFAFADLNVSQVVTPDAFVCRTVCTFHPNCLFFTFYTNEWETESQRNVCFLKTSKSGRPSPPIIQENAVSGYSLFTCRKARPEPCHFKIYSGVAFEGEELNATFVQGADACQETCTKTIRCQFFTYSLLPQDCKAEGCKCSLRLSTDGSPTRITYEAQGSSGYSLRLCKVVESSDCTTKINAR
Sequence of Plasma kallikrein (Rattus norvegicus, UniProt P14272) (P14272 391-638 limits assumed): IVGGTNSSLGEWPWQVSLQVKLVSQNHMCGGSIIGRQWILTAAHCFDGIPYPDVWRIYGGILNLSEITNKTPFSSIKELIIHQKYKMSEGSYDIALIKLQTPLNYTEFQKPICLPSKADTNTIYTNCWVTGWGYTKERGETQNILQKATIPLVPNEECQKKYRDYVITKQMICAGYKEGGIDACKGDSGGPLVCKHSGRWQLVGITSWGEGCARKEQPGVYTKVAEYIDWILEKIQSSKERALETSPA

| pKi [6] | pKi [7] | solubility [8] | Stability [9] | SMILES | inhibition in vivo at 30 mg/kg [1] [%] | inhibition in vivo at 30 mg/kg [2] [%] | inhibition (INH) [3] [%] | inhibition in vivo at 30 mg/kg [4] [%] | Activity [5] [%] |
| --- | --- | --- | --- | --- | --- | --- | --- | --- | --- |
|  |  |  |  | CC(=O)N[C@H]1CSCc2cc3cc(c2)CSC[C@H](NC(=O)[C@H](CCCCNC(=N)N)NC(=O)[C@H](Cc2ccc(O)cc2)NC(=O)[C@@H]2CCN2C(=O)[C@H](Cc2ccccc2)NC(=O)[C@H](CO)NC1=O)C(=O)N[C@@H](C)CN[C@@H](Cc1cnc[nH]1)C(=O)N[C@@H](CCC(N)=O)C(=O)N[C@@H](CC(=O)O)C(=O)N[C@@H](CC(C)C)C(=O)N[C@H](C(=O)O)CSC3 | 32 | 90 | 30 | 52 | 15 |
| 8.64 | 9.40 | Insoluble | Unstable | CC(C)C[C@@H]1NC(=O)[C@@H]2CCCN2C(=O)[C@H](C)NC(=O)[C@H](CC(=O)O)NC(=O)[C@H](Cc2c[nH]c3ccccc23)NC(=O)[C@@H]2CCCN2C(=O)[C@@H]2CSCc3cc(cc(c3)CSC[C@@H](C(=O)N[C@@H](C)C(=O)O)NC1=O)CSC[C@H](NC(=O)[C@H](C)N)C(=O)N[C@@H](CC(N)=O)C(=O)N[C@@H]([C@@H](C)O)C(=O)N[C@@H](Cc1c[nH]c3ccccc13)C(=O)N[C@@H](CC(N)=O)C(=O)N1CCC[C@H]1C(=O)N[C@@H](Cc1c[nH]c3ccccc13)C(=O)N2 (H-ACNTWNPWCPWDAPLCA-OH; linker 2-9-16 via TBMB) |  |  |  |  |  |
